Screening results: PubChem BioAssay, SRMLSC
H69AR growth 86K – blocks growth of human H69AR lung tumor cells | H69AR lung tumor viability, ATP luminescence, 72 h; stronger effect = lower value | viability, % at 10 µM | hit rate 6% among 85,000;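 active means viability at or below 40%; inactive means viability above 40%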;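 further: multidrug resistant small cell line overexpressing MRP-1 efflux transporter; 100% = mean luminescence of untreated control wells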
Lung fibro prol – blocks proliferation of human lung fibroblasts. hit rate 1.1% among 85,000. LL 47 human lung fibroblast viability, ATP luminescence; stronger effect = lower value. viability, % at 10 µM;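 active means viability at or below 50% in the single dose screen; inactive means viability above 50%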;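 further: compound exposure lasted 72 h before the ATP readout; 100% = median luminescence of untreated cell-only wells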
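Times – overnight cell rest, 72 h compound treatment at 37 °C · Test system – human lung fibroblast line LL 47, low passage · Amount – 1,150 cells in each well · Controls – cell-only wells, no compound · Doses – 0.1% DMSO in all compound wells · Measured by – CellTiter-Glo luminescence · Buffer or medium – IMEM plus 15% FBS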
HCT116 bCat-KO – beta-catenin-lacking colon tumor cell growth suppression. HCT116 beta-catenin knockout viability, CellTiter-Glo, 60 h; stronger effect = lower value. viability, % at 10 µM. AID 818. hit rate 1.5% among 140,000;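 active means viability at or under a set limit, the compound median less 4 SD, cut at about 6% in these data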;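 further: 0% = Hyamine 1622 control at 20 µM and 100% = untreated cell control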
HCT116 PTEN-null – suppresses growth of cells with PTEN deletion | HCT116 PTEN-null viability, CellTiter-Glo, 60 h; stronger effect = lower value | viability, % at 10 µM | hit rate 1.2% among 140,000;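 active means viability at or below a set limit, 4 SD under the median of all tested compounds, cut at about 3.7% in these data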;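 further: PTEN knockout HCT116 line with beta catenin targeted HCT116 as companion control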
HUVEC inhibit – inhibitors of human endothelial cell proliferation | viability, % at 10 µM (by protocol) | hit rate 1.1% among 86,000 | HUVEC proliferation, CellTiter-Glo luminescence, 72 h; stronger effect = lower value;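 active means viability at or below 30%; inactive means viability above 30%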;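 further: 100% = median luminescence of DMSO-only cell control wells on each plate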
* marks the source's active call; other numbers are inactive results; . = no result given. Shown is part of a subset that was picked to be rich in hits.

SMILES	H69AR growth 86K	Lung fibro prol	HCT116 bCat-KO	HCT116 PTEN-null	HUVEC inhibit
CC(C)C(=O)Nc1ccc(C(=O)NCc2cccnc2)cc1	36*	100	99	98	102
Cn1cccc1C(C(=O)NC1CCCCC1)N(C(=O)Cc1cccs1)c1ccc2c(c1)OCO2 (configuration not stated)	28*	81	100	101	85
COc1ccc(C2NC(C(=O)O)Cc3c2[nH]c2ccccc32)cc1OC (configuration not stated)	83	92	93	92	89
O=S1(=O)c2ccccc2N=NN1Cc1ccc(Cl)cc1	1.1*	6.2*	97	103	21*
O=C(CN1C(=O)COc2ccc(S(=O)(=O)N3CCCC3)cc21)NC1CCCCCCC1	.	.	76	88	.
COc1ccc(-c2cc(C(=O)N3CC4(C)CC3CC(C)(C)C4)no2)cc1 (configuration not stated)	83	104	44	38	86
CC(C)(C)[C@]1(O)CCN2C[C@H]3c4ccccc4CCc4cccc(c43)[C@@H]2C1	.	.	62	60	.
COC(=O)c1ccc(Cl)c(NS(=O)(=O)c2ccc3c(c2)OCCO3)c1	20*	82	39	34	61
COc1ccc(Nc2nc(-c3sc(N)nc3C)cs2)cc1	29*	85	96	93	69
CCn1c(=N)n(CC(=O)c2ccc(OC)cc2)c2ccccc21	.	.	47	42	.
CCOc1ccc(C2/C(=C(\O)c3c(C)[nH]c(C(=O)OC)c3C)C(=O)C(=O)N2CCN(C)C)cc1 (configuration not stated)	92	90	0.7*	0.7*	105
O=C(CN1C(=O)NC2(CCCCCCC2)C1=O)NC1CCCc2ccccc21 (configuration not stated)	.	.	99	99	.
C(=C\c1nc(N2CCCCCC2)c2ccccc2n1)/c1ccccc1	.	.	3.3*	8	.
Cc1cccc2cc3c(N)c(C(=O)N4CCOCC4)sc3nc12	18*	64	13	16	62
O=C1OC(c2cccc([N+](=O)[O-])c2)C2(CCCC2)C(=O)C12CCCCC2 (configuration not stated)	.	.	49	52	.
CC(C)CCn1c(N)c(S(=O)(=O)c2cccs2)c2nc3ccccc3nc21	40*	84	30	22	74
N#CCCN(C(=O)Nc1ccc(Cl)c(Cl)c1)c1ccccc1	.	.	95	89	.
COc1cc2c(cc1NC(=O)c1cc(-c3ccccn3)nc3ccccc13)oc1ccccc12	.	.	6.1*	5	.
CCC(C)NC(=O)CSc1nc2c(sc(=S)n2Cc2ccco2)c(=O)n1-c1ccccc1 (configuration not stated)	32*	94	67	61	82
COc1ccc2nc(Nc3nc(CSc4nc5ccccc5[nH]4)cc(=O)[nH]3)nc(C)c2c1	.	.	6.1*	7	.
CCOC(=O)C1=C(C)NC2=C(C(=O)CCC2)C1c1cn(Cc2ccc(Cl)cc2Cl)nc1-c1ccccc1 (configuration not stated)	.	.	54	50	.
COc1ccc(NC(=O)[C@@H](NC(=O)c2ccccc2)C(C)C)cc1S(=O)(=O)N1CCCCC1	.	.	94	92	.
CCC(C)[C@H](NC(=O)Nc1cccc(Br)c1)C(=O)OC (some centres not stated)	.	.	105	91	.
COC(=O)CSc1ccccc1C(=O)OC	94	92	124	103	90
CCn1nnnc1SCC(=O)N1CCCc2ccccc21	86	100	97	92	94
SMILES	H69AR growth 86K	Lung fibro prol	HCT116 bCat-KO	HCT116 PTEN-null	HUVEC inhibit
COc1ccc(OC)c(NC(=O)C2COc3ccccc3O2)c1 (configuration not stated)	69	102	96	95	87
O=C(NC(Cc1c[nH]c2ccccc12)C(=O)NCc1ccc(F)cc1)OCc1ccccc1 (configuration not stated)	.	.	86	96	.
Cn1c(=O)oc2cc(S(=O)(=O)N3CCCc4ccccc43)ccc21	23*	50	15	15	48
O=[N+]([O-])c1ccc(Sc2ccccc2)nc1	.	.	102	100	.
CCOC(=O)CNS(=O)(=O)c1cc(-c2n[nH]c(=O)c3ccccc23)ccc1C	87	102	88	97	99
CCCn1nc(C(=O)N2CC(=O)Nc3ccccc32)c2ccccc2c1=O	25*	63	31	27	55
CC1=CC(C)(C)N2C(=O)C3(C(C#N)=C(N)Oc4cc(O)ccc43)c3c(C)c(C)cc1c32 (configuration not stated)	4.4*	78	62	47	4.8*
COc1ccc(OCC(O)Cn2c(Br)nc3c2c(=O)[nH]c(=O)n3C)cc1 (configuration not stated)	35*	98	28	19	94
CCCCn1c(CCC)nc([N+](=O)[O-])c1Sc1ccc(Cl)cn1	2.4*	72	16	14	77
CCOc1cc2[nH]c(=S)n(CCCOC)c(=O)c2cc1OCC	71	96	96	95	89
CCN(CC)C(=O)CSc1nc(OC)cc(=O)[nH]1	.	.	103	112	.
N#Cc1cc2sc3nnc(-c4ccncc4)n3c2cc1C#N	29*	45*	6	13	57
CCc1ccc2nc3nc(C)cc(C)c3c(N)c2c1	.	.	4.0*	3.2*	.
CC(C)(C)OC(=O)[C@H]1[C@H](c2ccc([N+](=O)[O-])cc2)C2(C(=O)c3ccccc3C2=O)C2c3ccccc3C=NN21 (some centres not stated)	.	.	48	48	.
O=C1CN(C(=O)c2ccccn2)c2ccccc2N1	92	92	102	99	103
CCN(CC)CCNC(=O)c1cc2c(-c3ccc(Cl)cc3)nn(C)c2s1	2.5*	21*	1.5*	1.1*	2.8*
COc1ccc2[nH]c(=O)c(CN(C)C(=O)c3ccncc3)cc2c1	94	97	108	106	89
Cc1cc(=O)[nH]c(N/N=C/c2ccccn2)n1	.	.	11	13	.
O=C(C1CCCCC1)N(Cc1nc2sc3c(c2c(=O)[nH]1)CCCC3)Cc1cccs1	66	95	81	74	59
N#Cc1cc2c(nc1SCC(=O)Nc1sc3c(c1C#N)CCC3)CCCC2	7.2*	84	97	93	63
COc1ccc(/C=C/C(=O)c2ccc(Cl)s2)cc1O	.	.	3.4*	4	.
CCCCCCC(=O)N1CCC(c2nc3c(nnn3Cc3ccccc3Cl)c(=O)[nH]2)CC1	34*	96	58	57	84
Cc1cccc(N=C2NN=C(c3ccc4c(c3)OCCO4)CS2)c1	77	102	36	30	86
Cc1ccc(C(=O)C(OC(=O)CN2C(=O)c3ccccc3C2=O)c2ccccc2)cc1C (configuration not stated)	.	.	97	103	.
O=C(Nc1cc(C(F)(F)F)ccc1-n1cnc2ccccc21)c1ccccc1	.	.	84	78	.
Cc1cc(C)c2ccc(N)nc2c1O	14*	9.4*	3.8*	5	76
COC(=O)C1=C(Cn2cnc3ccccc32)NC(=O)NC1c1cc(C)ccc1C (configuration not stated)	50	99	90	93	93
O=C(CSc1ccc(Cl)cc1)Nc1cccc(-c2nc3ccccc3[nH]2)c1	.	.	86	68	.
Cn1c(C(=O)N2CCCC(C(=O)NCCCSC3CCCCC3)C2)cc2sccc21 (configuration not stated)	29*	94	71	67	71
